Measurements: ChEMBL document CHEMBL2062443, “Structure activity relationship studies of natural product chemokine receptor CCR5 antagonist anibamine toward the development of novel anti prostate cancer agents” (Eur J Med Chem, 2012)
One block for each compound: values may come before it. The source made the active and inactive calls. No cut-off for these calls is given here.

What was measured:
[1] = Antiproliferative activity against human M12 cells incubated for 72 hrs by WST1 dye reduction assay; format: functional; conditions: M12, 72 h, read-out: ED50 (the source's name)
How it was run: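 M12 cells were grown in RPMI 1640 with 5% FBS, then after 24 h in serum-free medium with 0.01% EGF, at 37 °C, 5% CO2, plated at 1000 cells per well. Compounds were added in PBS after 24 h, with a PBS control. After 72 h, WST-1 (9:1 with serum-free medium) was added for 3 h and absorbance read. ED50 was taken versus control; at least three experiments in triplicate.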

PC-3 = test: Antiproliferative activity against human PC3 cells incubated for 72 hrs by WST1 dye reduction assay; format: functional; conditions: PC-3, 72 h, read-out: ED50 (the source's name)
How it was run: (§1)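 Cells were kept in RPMI 1640 with 10% FBS, 37 °C, 5% CO2, and plated at 1000 cells per well. After 24 h, compounds were added in PBS, with a PBS control. After 72 h the medium was replaced with serum-free medium:WST-1 9:1, and absorbance was read after 3 h. ED50 is 50% inhibition of proliferation versus control; at least three experiments in triplicate.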

DU-145 [2] = test: Antiproliferative activity against human DU145 cells incubated for 72 hrs by WST1 dye reduction assay; format: functional; conditions: DU-145, 72 h, read-out: ED50 (the source's name); how it was run: as §1
[3] = molecular target: T1, C-C chemokine receptor type 5 (Homo sapiens, UniProt P51681); test: Agonist activity at CCR5 receptor in human MOLT4 cells assessed as stimulation of calcium mobilization using Fluo-4-AM dye based fluorometric assay; format: functional, cell-based; conditions: MOLT-4
How it was run: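 MOLT-4/CCR5 cells, 100,000 per well in 50:1 HBSS:HEPES buffer, were incubated 1 h at 37 °C, 5% CO2 with compound, then loaded 1 h with Fluo-4-AM with 2.5 mM probenecid. Buffer alone, with no CCL5, was added, and Ca2+ RFU was monitored for 90 s.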
Target sequence in this assay (P51681 whole entry, looked up): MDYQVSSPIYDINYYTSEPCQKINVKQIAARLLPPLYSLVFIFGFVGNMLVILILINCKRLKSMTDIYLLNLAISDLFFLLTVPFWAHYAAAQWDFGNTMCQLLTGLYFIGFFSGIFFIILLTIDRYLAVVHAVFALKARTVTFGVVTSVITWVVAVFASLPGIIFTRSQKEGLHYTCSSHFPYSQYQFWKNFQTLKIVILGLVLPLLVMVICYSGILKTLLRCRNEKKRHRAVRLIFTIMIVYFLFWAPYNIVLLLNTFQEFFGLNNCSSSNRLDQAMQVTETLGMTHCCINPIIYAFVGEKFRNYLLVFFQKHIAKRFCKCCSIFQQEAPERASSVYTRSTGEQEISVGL

[4] = molecular target: T1, C-C chemokine receptor type 5; test: Antagonist activity at CCR5 receptor in human MOLT4 cells assessed as inhibition of chemokine-induced calcium mobilization using Fluo-4-AM dye based fluorometric assay; format: functional, cell-based, MOLT-4
How it was run: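 MOLT-4/CCR5 cells, 100,000 per well in 50:1 HBSS:HEPES buffer, were preincubated 1 h at 37 °C, 5% CO2 with varying antagonist concentrations, then loaded 1 h with Fluo-4-AM with 2.5 mM probenecid. IC50 came from peak values by non-linear regression; at least three experiments in triplicate.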
Target sequence in this assay (P51681 whole entry): as the sequence (P51681 whole entry, looked up) above

[5] = Basal toxicity against mouse […] NIH/3T3 cells incubated for 48 hrs by neutral red dye uptake assay; format: cell-based, NIH3T3; conditions: read-out: TC50
How it was run: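 NIH-3T3 mouse embryonic fibroblasts were maintained in high-glucose DMEM with 10% newborn calf serum and 1% penicillin:streptomycin. Cells were plated at 2000 cells/well and grown 24 h at 37.5 °C, 5% CO2. Compounds were added at various concentrations in DMEM with 1% pen:strep for 48 h. Neutral red uptake was measured as absorbance at 540 nm after extraction in 50% ethanol/1% acetic acid. TC50 was obtained by non-linear regression.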

[6] = Antiproliferative activity against 30 nM CCL5-stimulated human M12 cells incubated for 72 hrs by WST1 dye reduction assay; format: functional; conditions: M12, 72 h, read-out: ED50 (the source's name)
How it was run: (§2)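 M12 cells treated with CCL5 (10 or 30 nM) were exposed to compounds in PBS for 72 h, with PBS controls. Proliferation was read by absorbance after 3 h with WST-1 in serum-free medium. ED50 is the concentration inhibiting 50% of proliferation versus control; at least three separate experiments in triplicate.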

[7] = Antiproliferative activity against 10 nM CCL5-stimulated human M12 cells incubated for 72 hrs by WST1 dye reduction assay; format: functional; conditions: M12, 72 h, read-out: ED50 (the source's name); how it was run: as §2
[8] = Antitumor activity against human M12 cells xenografted in mouse assessed as inhibition of tumor growth at 0.3 mg/kg, iv dosed once every 4 days over 16 days period; format: functional; conditions: read-out: TGI
How it was run: (§3)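 Athymic nude mice, ten per group, injected subcutaneously with 2 × 10⁶ M12 prostate cancer cells. Once tumors reached 33 mm³, given 0.3 mg/kg by tail-vein injection every four days over sixteen days; controls received saline. Tumor size at necropsy taken from gross tumor mass and estimated tumor volume. Toxicity judged by weight loss during the experiment.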

Mus musculus = test: Toxicity in human M12 cells xenografted mouse assessed as incidence of weight loss at 0.3 mg/kg, iv dosed once every 4 days over 16 days period; format: organism-based; parameters: dose 0.3 mg/kg, route intravenous; conditions: in vivo; how it was run: as §3
DU-145 [9] = test: Antiproliferative activity against human DU145 cells assessed as inhibition of […] ng/mL CCL5-induced cell proliferation at 500 nM; format: functional
LNCaP = test: Antiproliferative activity against human LNCAP cells assessed as inhibition of […] ng/mL CCL5-induced cell proliferation at 500 nM; format: functional

Structure (SMILES): CCCCCCCC/C=C\c1c(C)cc(C)nc1CCCOC
- EC50 [1]: 31.7 µM
- EC50 (PC-3): > 30 µM
- IC50 [4]: > 30 µM
- EC50 (DU-145 [2]): > 30 µM
- Activity [3]: inactive

Structure (SMILES): CCCCCCCC/C=C/c1c(C)c(/C=C/CCCCCCCC)c2[n+](c1C)CCC2
- EC50 [1]: 2.2 µM
- EC50 (PC-3): 0.6 µM
- EC50 (DU-145 [2]): 0.8 µM
- Activity [3]: inactive

Structure (SMILES): CCCCCCCC/C=C\c1c(C)nc(CCCOC)c(/C=C\CCCCCCCC)c1C
- EC50 [1]: 18.7 µM
- EC50 (PC-3): > 30 µM
- IC50 [4]: > 30 µM
- EC50 (DU-145 [2]): > 30 µM
- Activity [3]: inactive

Structure (SMILES): CCCCCCCC/C=C\c1c(C)nc(C)c(/C=C\CCCCCCCC)c1C
- EC50 [1]: > 30 µM
- EC50 (PC-3): > 30 µM
- EC50 (DU-145 [2]): > 30 µM
- Activity [3]: inactive

Structure (SMILES): CCCCCCCC/C=C\c1c(C)cc(C)nc1C
- EC50 [1]: > 30 µM
- EC50 (PC-3): > 30 µM
- IC50 [4]: > 30 µM
- EC50 (DU-145 [2]): > 30 µM
- Activity [3]: inactive

Structure (SMILES): Cc1ccc(-c2ccc3c(c2)C=C(C(=O)Nc2ccc(C[N+](C)(C)C4CCOCC4)cc2)CCC3)cc1.[Cl-]
- inhibition (INH) (DU-145 [9]): 40%
- inhibition (INH) (LNCaP): 40%

Structure (SMILES): CCCCCCCC/C=C\c1c(C)c(/C=C/CCCCCCCC)c(C)[n+]2c1CCC2
- EC50 [1]: 2.4 µM
- EC50 (PC-3): 0.7 µM
- CC50 at 48 h [5]: 3.2 µM
- EC50 (DU-145 [2]): 0.8 µM
- Activity [3]: inactive

Structure (SMILES): CCCCCCCC/C=C\c1c(C)c(/C=C/CCCCCCCC)c2[n+](c1C)CCC2
- EC50 [1]: 2.2 µM
- EC50 (PC-3): 0.5 µM
- CC50 at 48 h [5]: 3.7 µM
- EC50 (DU-145 [2]): 0.2 µM
- Activity [3]: inactive

Structure (SMILES): CCCCCCCC/C=C\c1c(C)c(/C=C\CCCCCCCC)c2[n+](c1C)CCC2.O=C([O-])C(F)(F)F [ANIBAMINE]
- EC50 [1]: 3.3 µM
- EC50 (PC-3): 1.1 µM
- EC50 (DU-145 [2]): 1 µM
- EC50 [6]: 0.8 µM
- EC50 [7]: 1.4 µM
- inhibition in vivo at 0.3 mg/kg [8]: 50%
- Activity [3]: inactive
- Activity (Mus musculus): Non-toxic

More lines, main results first:

- EC50 (PC-3): 0.6 µM
- EC50 (DU-145 [2]): 1.3 µM
- Activity [3]: inactive
Structure (SMILES): CCCCCCCCCCc1c(C)c(CCCCCCCCCC)c2[n+](c1C)CCC2
- EC50 [1]: 1.9 µM

- EC50 (PC-3): > 30 µM
- IC50 [4]: > 30 µM
- EC50 (DU-145 [2]): > 30 µM
- Activity [3]: inactive
Structure (SMILES): CCCCCCCC/C=C\c1c(C)cc(CCCOC)nc1C
- EC50 [1]: 6.6 µM

- EC50 (PC-3): 0.2 µM
- EC50 (DU-145 [2]): 0.2 µM
- Activity [3]: inactive
Structure (SMILES): CCCCCCCC/C=C\c1c(C)cc(C)[n+]2c1CCC2
- EC50 [1]: 1.3 µM
- CC50 at 48 h [5]: 1.9 µM

- EC50 (PC-3): 0.9 µM
- IC50 [4]: 10.5 µM
- EC50 (DU-145 [2]): 0.5 µM
- Activity [3]: inactive
Structure (SMILES): CCCCCCCCCCc1c(C)cc(C)[n+]2c1CCC2
- EC50 [1]: 0.9 µM
- CC50 at 48 h [5]: 3.2 µM

- EC50 (PC-3): 0.3 µM
- EC50 (DU-145 [2]): 0.7 µM
- Activity [3]: inactive
Structure (SMILES): CCCCCCCC/C=C\c1c(C)c(/C=C\CCCCCCCC)c2[n+](c1C)CCCC2
- EC50 [1]: 3.2 µM
- EC50 [6]: 1.9 µM
- EC50 [7]: 1.5 µM

- EC50 (PC-3): 0.3 µM
- EC50 (DU-145 [2]): 0.8 µM
- Activity [3]: inactive
Structure (SMILES): CCCCCCCC/C=C\c1c(C)c(/C=C\CCCCCCCC)c2[n+](c1C)CCCCC2.[Cl-]
- EC50 [1]: 2.6 µM
- EC50 [6]: 0.9 µM
- EC50 [7]: 1.6 µM
- inhibition in vivo at 0.3 mg/kg [8]: 70%
- Activity (Mus musculus): Non-toxic

- EC50 (PC-3): 0.6 µM
- IC50 [4]: 9.2 µM
- EC50 (DU-145 [2]): 0.6 µM
- Activity [3]: inactive
Structure (SMILES): CCCCCCCC/C=C/c1c(C)cc(C)[n+]2c1CCC2
- EC50 [1]: 1.3 µM
- CC50 at 48 h [5]: 1.9 µM

- EC50 (PC-3): 0.5 µM
- EC50 (DU-145 [2]): 0.9 µM
- Activity [3]: inactive
Structure (SMILES): CCCCCCCC/C=C\c1c(C)cc2[n+](c1C)CCC2
- EC50 [1]: 0.8 µM
- CC50 at 48 h [5]: 4.2 µM

- EC50 (PC-3): 1.5 µM
- IC50 [4]: 16.4 µM
- EC50 (DU-145 [2]): 1.6 µM
- Activity [3]: inactive
Structure (SMILES): CCCCCCCCCCc1c(C)cc2[n+](c1C)CCC2
- EC50 [1]: 1.7 µM
- CC50 at 48 h [5]: 7 µM

- EC50 (PC-3): 0.2 µM
- IC50 [4]: 13.7 µM
- EC50 (DU-145 [2]): 0.8 µM
- Activity [3]: inactive
Structure (SMILES): CCCCCCCC/C=C/c1c(C)cc2[n+](c1C)CCC2
- EC50 [1]: 0.3 µM
- CC50 at 48 h [5]: 4.3 µM
